# G6PDH counter – L. mesenteroides G6PDH inhibition counter-screen; Purified L. mesenteroides G6PDH, diaphorase/resazurin coupled fluorescence, 45 min; inhibition, % at 5 µM; 200,000 compounds, 0.12% hits; AID 1020; in the data active = inhibition above about 50%
# PfGluPho inh – PfG6PD (Plasmodium falciparum) enzyme inhibition; PfGluPho enzyme, NADPH resazurin-diaphorase fluorescence; inhibition, % at 20 µM; 350,000 compounds, 0.78% hits; AID 504690;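 active = inhibition reaching at least a set limit at 20 µM in the primary screen, cut at about 59% in these data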;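 note: 0% = DMSO wells with substrate and 100% = DMSO wells lacking glucose-6-phosphate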
# Diaphorase act – counter-screen for diaphorase-based assays: diaphorase activators and chemical reducers; Diaphorase/resazurin coupled assay, resorufin fluorescence, 16 min; active compounds read high; 1 = vehicle wells, 0 = NADH-free wells; activation factor at 20 µM; 190,000 compounds, 0.005% hits; AID 1229;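 active = diaphorase activity raised at least twofold by the compound at 20 µM; inactive = activation factor below 2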
#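 test system = bacterial diaphorase enzyme (C. kluyveri) | quantity = enzyme 0.07 U/mL final | reagent = NADH substrate 0.114 mM plus resazurin dye 0.1 mM, final | incubation = 16 min enzyme reaction, ambient temperature | buffer or medium = HEPES pH 7.4 buffer with MgCl2 and Tween 20 | signal = fluorescence of resorufin, 544 nm excitation, 590 nm emission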
# HKDC1 inhibitor – inhibitors of human hexokinase HKDC1 | 340,000 compounds, 0.16% hits | recombinant HKDC1, G6PDH/diaphorase resazurin coupled fluorescence | Q2TB90 | inhibition, % at 20 µM;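 active = inhibition above about 35% when tested at 20 µM, limit read from the data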;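 note: plate controls were DMSO wells with enzyme for no effect and DMSO wells lacking enzyme for full effect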
# Target sequence (Q2TB90 whole entry, looked up): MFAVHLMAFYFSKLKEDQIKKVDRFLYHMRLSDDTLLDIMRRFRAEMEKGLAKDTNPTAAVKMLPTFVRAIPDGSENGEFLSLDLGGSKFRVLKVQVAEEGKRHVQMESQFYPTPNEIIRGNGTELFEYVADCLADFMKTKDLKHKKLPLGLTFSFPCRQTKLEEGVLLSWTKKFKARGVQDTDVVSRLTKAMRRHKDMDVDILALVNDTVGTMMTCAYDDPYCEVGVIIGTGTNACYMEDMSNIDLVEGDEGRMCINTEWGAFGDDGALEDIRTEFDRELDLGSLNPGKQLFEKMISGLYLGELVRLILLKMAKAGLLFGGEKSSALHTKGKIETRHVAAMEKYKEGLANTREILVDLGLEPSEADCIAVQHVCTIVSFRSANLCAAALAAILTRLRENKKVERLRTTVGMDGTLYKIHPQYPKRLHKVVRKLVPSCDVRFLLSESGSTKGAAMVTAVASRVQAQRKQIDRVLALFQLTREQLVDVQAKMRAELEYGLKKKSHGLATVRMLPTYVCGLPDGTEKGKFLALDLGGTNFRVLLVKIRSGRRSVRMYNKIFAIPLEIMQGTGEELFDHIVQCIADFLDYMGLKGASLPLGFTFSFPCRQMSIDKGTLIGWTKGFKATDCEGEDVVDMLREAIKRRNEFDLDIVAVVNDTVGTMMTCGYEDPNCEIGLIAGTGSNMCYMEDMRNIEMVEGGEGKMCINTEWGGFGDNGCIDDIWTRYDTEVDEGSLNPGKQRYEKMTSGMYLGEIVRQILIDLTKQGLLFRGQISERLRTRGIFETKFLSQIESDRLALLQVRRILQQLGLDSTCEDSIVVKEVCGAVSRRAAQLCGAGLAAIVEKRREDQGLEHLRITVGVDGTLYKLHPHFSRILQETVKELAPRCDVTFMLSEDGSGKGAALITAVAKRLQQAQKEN
#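 Test system: HK5 enzyme. Quantity: 5 µg/mL HK5 final. Reagent: glucose and ATP substrates. Schedule: 90 min reaction incubation at room temperature, dark. Technique: resazurin-to-resorufin fluorescence via G6PDH and diaphorase coupling, 525/613 nm. Control set: DMSO wells with and without enzyme mix.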
# Diaphorase inh – counter-screen for diaphorase-based assays: diaphorase inhibitors and chemical oxidizers | diaphorase resazurin-to-resorufin fluorescence, NADH, 16 min; bacterial (C. kluyveri) enzyme, not human | inhibition, % at 20 µM | 190,000 compounds, 0.69% hits | AID 1217;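 active = primary screen inhibition at 20 µM above a set limit, cut at about 50% in these data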;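 note: plate controls were DMSO with full reaction for no effect and wells lacking NADH for full effect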
#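 Test system: diaphorase enzyme from Clostridium kluyveri; amount: diaphorase at 0.14 U/mL in enzyme working solution; detection: fluorescence of resorufin formed from resazurin, Ex 544/Em 590 nm; times: reaction incubation of 16 min at room temperature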
# PfG6PD confirm – confirmation of Plasmodium falciparum G6PD inhibitors | 2,400 compounds, 34% hits | AID 504753 | recombinant PfGluPho, NADPH-diaphorase-resazurin fluorescence | shares compounds with PfGluPho inh | inhibition, % at 20 µM;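 active = inhibition of at least 50% at 20 µM in any single replicate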;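 note: 0% = DMSO with substrate and 100% = DMSO lacking glucose-6-phosphate substrate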
# Diaphorase 10uM – diaphorase inhibition or oxidation at 10 uM NADPH | shares compounds with PfGluPho inh | diaphorase-coupled resazurin reduction, fluorescence, NADPH 10 uM | inhibition, % at 20 µM | 820 compounds, 39% hits | AID 504862;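 active = average inhibition reaching 50% or more with the compound at 20 µM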;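 note: resorufin red fluorescence formed as diaphorase reduces resazurin using NADPH; 0% = DMSO with enzyme and 100% = DMSO without enzyme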
# Diaphorase 30uM – counter-screen for P. falciparum G6PD inhibitors: diaphorase inhibitors, oxidizers; shares compounds with PfGluPho inh; Diaphorase/resazurin coupled assay, resorufin fluorescence, 30 uM NADPH; inhibition, % at 20 µM; 820 compounds, 29% hits; AID 504863;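 active = inhibition averaging 50% or more, tested at 20 µM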;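 note: 0% = DMSO with enzyme and 100% = DMSO wells lacking diaphorase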
# An asterisk follows results filed as active; . = not tested or not shown. Hits are enriched below; roughly 1.2% of the tested compounds scored in any of these assays.
SMILES,G6PDH counter,PfGluPho inh,Diaphorase act,HKDC1 inhibitor,Diaphorase inh,PfG6PD confirm,others
CC(OC(=O)c1ccccc1C(=O)N(C)c1ccccc1)C(=O)Nc1ccc(C(N)=O)cc1 (stereo unspecified),.,13,.,-3,.,.,
COc1ccc(Nc2ccc3c(c2)=NC2(CCCCC2)[N+]=3[O-])cc1,56*,78*,0.3,24,73*,14,
COc1cc(/C=C/C(=O)c2ccc([N+](=O)[O-])o2)ccc1O,.,77*,.,34,.,60*,Diaphorase 10uM=40;Diaphorase 30uM=35
Cc1ccc(C(=O)Nc2scc(-c3ccccc3)c2C(=O)O)cc1,.,105*,.,3,.,47,
O=C(COc1cccc2ccccc12)Nc1cc(Cl)ccc1C(=O)O,.,105*,.,19,.,69*,Diaphorase 10uM=60*;Diaphorase 30uM=59*
CCCc1nnc(NC(=O)c2cccc(OC)c2)s1,8,63*,1.1,-3,-13,15,
c1ccc(Cc2nn3c(COc4ccccc4)nnc3s2)cc1,-16,63*,0.9,-20,12,24,
Cc1ccc(N2C(=O)/C(=C\c3ccc(C(C)C)cc3)N=C2SC2CCOC2=O)cc1 (stereo unspecified),-15,16,0.8,-5,22,.,
O=C(COc1cccc(F)c1)Nc1nc(-c2ccccn2)cs1,.,62*,.,.,.,6,
CCOC(=O)Nc1ccc(NCc2ccc(F)cc2)nc1N,.,98*,.,32,.,79*,Diaphorase 10uM=11;Diaphorase 30uM=12
[O-][N+]1=c2ccc(Nc3ccccc3)cc2=NC12CCCCC2,48,61*,0.3,20,72*,0,
O=C(CN1CCN(c2ccc(O)cc2)CC1)Nc1ccc(S(=O)(=O)N2CCCC2)cc1,.,60*,.,4,.,31,
COc1ccc(C(=O)Nc2cc(Cl)ccc2C(=O)O)cc1,-1,105*,0.9,6,10,51*,Diaphorase 10uM=45;Diaphorase 30uM=47
CCC(=O)NC(c1ccc(C)cc1)c1cc([N+](=O)[O-])c2cccnc2c1O (stereo unspecified),37,-17,0.7,4,29,.,
CN(C)c1ccc(C=Nc2ccccc2)cc1,6,-19,1.1,-5,-7,.,
CSc1ccccc1NC(=O)CN(C)C(=O)Cc1c(F)cccc1Cl,.,-6,.,-6,.,.,
Oc1ccc(NCc2ccccc2OCc2ccccc2F)cc1,2,76*,0.6,20,36,42,
C[C@@H]1CCCCO[C@H](CN(C)C(=O)Nc2cccc3ccccc23)[C@@H](C)CN([C@H](C)CO)C(=O)c2cc(N(C)C)ccc2O1,.,63*,.,.,.,3,
O=C1Nc2ccccc2/C1=C/c1ccc([N+](=O)[O-])cc1,.,1,.,-7,.,.,
Cc1ccc(NC(=O)NC(=O)CN2CCC(C(N)=O)CC2)c(C)c1,.,-8,.,-6,.,.,
S=c1[nH]nc(Cn2cnc3ccccc32)n1-c1ccccc1Cl,.,33,.,-5,.,.,
CCCCCCCCCCCCCCCC[N+](C)(C)CCN(Cc1ccc(OC)cc1)c1ncccn1,.,64*,.,-5,.,14,
Cc1cc(Cl)ccc1N=c1ssnc1Cl,2,79*,1,-37,3,29,
CCCCn1c(SCC(=O)Nc2oc(C)c3c(C)n[nH]c(=O)c23)nc2cc(S(N)(=O)=O)ccc21,.,-3,.,-2,.,.,
ClC(Cl)(c1nnnn1-c1ccccc1)c1nnnn1-c1ccccc1,-9,88*,0.8,8,19,78*,Diaphorase 10uM=-8;Diaphorase 30uM=-6
SMILES,G6PDH counter,PfGluPho inh,Diaphorase act,HKDC1 inhibitor,Diaphorase inh,PfG6PD confirm,others
CN=c1scc(C)n1/N=C/c1ccc(O)c(O)c1O,41,88*,0.2,17,76*,78*,Diaphorase 10uM=35;Diaphorase 30uM=39
O=C(NC(=O)c1csnn1)Nc1ccccc1Cl,.,6,.,-4,.,.,
COc1cccc(/C=C2/CCC(CN(C)C)C2=O)c1 (stereo unspecified),.,70*,.,17,.,39,
CCOC(=O)C(C)Sc1nc(-c2cccs2)ccc1C#N (stereo unspecified),8,78*,0.9,-1,8,2,
CCOC(=O)n1c(O)c(N=NC(N)=S)c2cc(C)ccc21,.,-11,.,-3,.,.,
Cc1ccc(NC(=O)CSc2nc3[nH]ncc3c(=O)[nH]2)cc1Cl,.,-27,.,-5,.,.,
CN(c1ccc(C(=O)Nc2cccc(O)c2)cc1)S(=O)(=O)c1ccccc1,.,59*,.,2,.,-2,
COc1ccccc1/C=N/NC(=O)CC(=O)NCc1ccccc1,4,105*,1.1,-4,-9,86*,Diaphorase 10uM=93*;Diaphorase 30uM=82*
CCOC(=O)CC(=O)CSc1nc2c(sc(=S)n2-c2ccc(C)c(C)c2)c(=O)[nH]1,.,-15,.,2,.,.,
C/C(=N\OCC(=O)OCC(=O)N(Cc1ccccc1)C(C)(C)C)c1ccc2c(c1)OCO2,.,-7,.,5,.,.,
Cc1nnsc1C(=O)N1CCC(CO)(Cc2ccccc2Cl)CC1,.,-2,.,-7,.,.,
CNc1ccc(Br)cc(C(=O)/C=C/c2ccc(OC)cc2OC)c1=O,21,37,0.6,25,42,.,
CCC(CC)C(=O)c1c[nH]c(C(=O)N2CCN(c3ccc(OC)cc3)CC2)c1,4,-5,1,2,3,.,
COc1ccc(Cc2nnc(NC(=O)c3cccs3)s2)cc1OC,1,-5,0.9,-4,7,.,
Cc1cccc(NS(=O)(=O)c2ccc(C(=O)NCC(c3ccco3)N3CCCCC3)cc2)c1C (stereo unspecified),.,-1,.,4,.,.,
CCCCC(CC)C(=O)Nc1ncc([N+](=O)[O-])s1 (stereo unspecified),-2,14,0.9,1,9,.,
COc1ccc(C(=O)NCc2nnc(SCC(=O)NCCc3ccccc3)o2)cc1,.,17,.,-3,.,.,
Clc1cccc(-c2cc3nc4c(c(NCc5ccco5)n3n2)CCCC4)c1,5,51,0.7,7,26,.,
O=C(COC(=O)c1cc(S(=O)(=O)N2CCCC2)ccc1O)Nc1ccc(F)cc1F,.,-17,.,-3,.,.,
Cc1ccc(Cc2c(-c3ccc(Br)cc3)nc3ccc(Br)cn23)cc1,.,67*,.,.,.,-9,
C=C(C)COc1ccc(-c2ncnc(C(F)(F)F)c2-c2ccc(OC)cc2)c(O)c1,.,70*,.,2,.,-4,

# Assay outcomes deposited in PubChem by Sanford-Burnham Center for Chemical Genomics.
